From ChEMBL document CHEMBL1129750, “Bicyclic N-hydroxyurea inhibitors of 5-lipoxygenase: pharmacodynamic, pharmacokinetic, and in vitro metabolic studies characterizing N-hydroxy-N-(2,3-dihydro-6-(phenylmethoxy)-3-benzofuranyl)urea” (J Med Chem, 1996)
Active and inactive are the calls of the source. No cut-off for these calls is given here.

How the values were obtained:
[1] = molecular target: T1, Polyunsaturated fatty acid 5-lipoxygenase (Rattus norvegicus, UniProt P12527); assay: Inhibitory activity against rat 5-lipoxygenase by using continuous oxygen consumption assay.
T1 sequence (P12527 whole entry): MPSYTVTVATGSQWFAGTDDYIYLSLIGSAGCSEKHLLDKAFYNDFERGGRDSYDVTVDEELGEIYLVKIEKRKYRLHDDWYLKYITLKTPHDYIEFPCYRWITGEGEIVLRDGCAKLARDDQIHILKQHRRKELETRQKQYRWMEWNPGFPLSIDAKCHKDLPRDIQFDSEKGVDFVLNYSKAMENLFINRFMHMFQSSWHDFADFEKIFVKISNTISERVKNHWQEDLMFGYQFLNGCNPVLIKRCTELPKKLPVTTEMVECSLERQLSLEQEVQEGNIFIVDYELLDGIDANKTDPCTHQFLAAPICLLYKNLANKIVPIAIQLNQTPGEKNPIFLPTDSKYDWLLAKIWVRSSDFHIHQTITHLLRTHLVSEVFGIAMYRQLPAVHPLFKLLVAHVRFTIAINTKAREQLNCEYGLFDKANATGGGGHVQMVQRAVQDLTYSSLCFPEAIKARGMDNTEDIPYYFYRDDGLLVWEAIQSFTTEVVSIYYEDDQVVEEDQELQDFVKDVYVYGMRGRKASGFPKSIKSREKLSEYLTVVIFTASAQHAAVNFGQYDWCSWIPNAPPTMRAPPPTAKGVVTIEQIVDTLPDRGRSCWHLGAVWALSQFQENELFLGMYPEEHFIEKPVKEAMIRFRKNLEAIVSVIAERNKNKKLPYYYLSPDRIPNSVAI
Procedure, shortened: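 Semipurified cytosolic 5-LO from rat basophilic leukemia (RBL-1) cells; continuous oxygen-electrode assay of oxygen consumption; IC50.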

[2] = molecular target: T2, Polyunsaturated fatty acid 5-lipoxygenase (Mus musculus) (UniProt P48999); assay: Inhibition of leukotriene formation in A-23187-stimulated mouse whole blood using […] ex vivo, activity expressed as percent of control.; type: functional, tissue-based; design: scale not given: the % may be the effect or the level left
T2 sequence (whole entry): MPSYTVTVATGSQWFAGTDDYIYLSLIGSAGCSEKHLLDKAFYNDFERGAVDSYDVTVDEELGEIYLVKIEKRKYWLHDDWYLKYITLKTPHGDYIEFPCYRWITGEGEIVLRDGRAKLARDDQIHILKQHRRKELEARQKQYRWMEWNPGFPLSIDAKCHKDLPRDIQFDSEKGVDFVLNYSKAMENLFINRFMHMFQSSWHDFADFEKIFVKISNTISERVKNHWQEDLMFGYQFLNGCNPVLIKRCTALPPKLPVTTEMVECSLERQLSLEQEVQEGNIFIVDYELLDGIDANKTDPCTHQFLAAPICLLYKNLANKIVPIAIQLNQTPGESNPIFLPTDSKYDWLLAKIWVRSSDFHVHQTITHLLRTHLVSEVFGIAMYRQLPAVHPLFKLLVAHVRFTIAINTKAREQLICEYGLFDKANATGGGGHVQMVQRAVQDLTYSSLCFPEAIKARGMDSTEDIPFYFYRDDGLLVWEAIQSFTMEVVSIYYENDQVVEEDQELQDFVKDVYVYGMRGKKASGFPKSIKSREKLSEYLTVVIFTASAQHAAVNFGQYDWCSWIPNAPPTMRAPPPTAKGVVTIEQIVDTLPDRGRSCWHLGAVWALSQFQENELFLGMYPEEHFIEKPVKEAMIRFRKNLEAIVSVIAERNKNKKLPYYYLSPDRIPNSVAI

Mus musculus [3] = species: Mus musculus; assay: Compound was tested to inhibit Leukotriene formation in A-23187-stimulated mouse whole blood using […] ex vivo, activity expressed as percent of control; NS=No Stastistical Significance; type: functional, organism-based
Homo sapiens [4] = species: Homo sapiens; assay: Compound was tested to inhibit Leukotriene formation in A-23187-stimulated human whole blood using LTB4 specific RIA in vitro; type: functional
Procedure, shortened: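 Human whole blood stimulated with A23187; LTB4 measured by specific radioimmunoassay. IC50 with 95% confidence limits from linear regression.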

Mus musculus [5] = assay: Compound was tested to inhibit Leukotriene formation in mouse sensitized with 1BD8 cells after 7 hr of compound administration, activity expressed as percent of control; type: functional; design: concentration or dose not given beside the values
Mus musculus [6] = species: Mus musculus; assay: Compound was tested to inhibit Leukotriene formation in A-23187-stimulated mouse whole blood using […] ex vivo; type: functional
Mus musculus [7] = assay: Maximum inhibition of LTB4 at dose 6 mg/kg in mouse; type: functional
Mus musculus [8] = assay: Percentage inhibition of LTB4 after 6 hr at dose 6 mg/kg in mouse; type: functional
Mus musculus [9] = species: Mus musculus; assay: Inhibition of Leukotriene formation in mouse adoptive peritoneal anaphylaxis assay ex vivo; type: functional
Mus musculus [10] = assay: Maximum inhibition of LTB4 at dose 3 mg/kg in mouse; type: functional
Mus musculus [11] = assay: Percentage inhibition of LTB4 after 6 hr at dose 3 mg/kg in mouse; NS=No Stastistical Significance; type: functional, organism-based; design: dose 3 mg/kg
Mus musculus [12] = assay: Maximum inhibition of LTB4 at dose 10 mg/kg in mouse; type: functional
Mus musculus [13] = assay: Percentage inhibition of LTB4 after 6 hr at dose 10 mg/kg in mouse; type: functional
Canis familiaris = assay: Compound was administered intravenously in dog to evaluate plasma clearance values; type: ADME, organism-based, Canis lupus familiaris; details: in vivo, iv
Procedure, shortened: (§1)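 IV infusion over 15 min via saphenous (monkey) or cephalic (dog) vein catheter, 1–1.4 mg/kg in 7.5% (w/v) aqueous (2-hydroxypropyl)-β-cyclodextrin; male cynomolgus monkeys and beagle dogs, N = 3. Chilled plasma analysed by HPLC. Noncompartmental parameters were estimated per animal and then averaged. CLp = dose/AUC, with AUC by linear/log-linear trapezoidal rule.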

[14] = Compound was administered intravenously in monkey to evaluate plasma clearance values; type: ADME, organism-based; details: simiiformes, plasma, iv; read-out: Clp; procedure, shortened: as §1
[15] = Compound was administered intravenously in mouse to evaluate plasma clearance values; type: ADME, organism-based; details: iv, read-out: Clp
Procedure, shortened: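 Male CD-1 mice given 0.5 mg/kg IV by lateral tail vein over 5–10 s, in ethanol/propylene glycol 30:70 v/v; N = 3 per time point with terminal sampling under ether. Plasma HPLC, LOQ 0.05 μg/mL. Mean concentration per time point before noncompartmental analysis. Half-life from slope of log-concentration profile; CLp = dose/AUC.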

Mus musculus [16] = species: Mus musculus; assay: Glucuronidation rates in mouse liver microsomes; type: functional
Procedure, shortened: (§2)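 Liver microsomes (fresh male CD-1 mouse >10 weeks, or frozen human donor) at 0.25–1.0 mg/mL protein. Incubated with 2.5 mM substrate, 15 mM [14C]UDP-glucuronic acid, 10 mM MgCl2 and 2% BSA in 100 mM sodium phosphate pH 7.4, at 37 °C for 1–4 h. Stopped with 20% acetonitrile; glucuronide quantified by HPLC. Mean of duplicates.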

Homo sapiens [17] = species: Homo sapiens; assay: Glucuronidation rates in human liver microsomes; type: functional; procedure, shortened: as §2
Mus musculus [18] = species: Mus musculus; assay: Glucuronidation rates in mouse liver microsomes; not detected; type: functional; procedure, shortened: as §2
[19] = Mus musculus, Blood, read-out: ED50

SMILES	IC50 [1] [µM]	Activity [2] [%]	further results
NC(=O)N(O)C1CCCc2ccccc21 (configuration not stated)	29	-30	
COc1ccc(COc2ccc3c(c2)CCC3N(O)C(N)=O)cc1 (configuration not stated)	1.4		Activity (Mus musculus [3]): inactive
NC(=O)N(O)C1COc2c1ccc1ccccc21 (configuration not stated)	4.2		
NC(=O)N(O)C1CCCc2c(OCc3ccccc3)cccc21 (configuration not stated)	0.91	-44	
NC(=O)N(O)C1CCc2cc(OCc3ccccc3)ccc21 (stereo in doubt; (-)2a) [listing 1 of 2 here]		0.9	
NC(=O)N(O)C1COc2cc(OCc3ccccc3)ccc21 (stereo in doubt; 1a) [listing 1 of 2 here]			IC50 (Homo sapiens [4]): 4.3 µM; Activity (Mus musculus [5]): -55%; ED50 (Mus musculus [6]): 3.9 mg/kg; Max inhibition (Mus musculus [7]): 91; inhibition in vivo at 6 mg/kg (Mus musculus [8]): 87%; ED50 (Mus musculus [9]; Mus musculus): 3.9 mg/kg
NC(=O)N(O)C1CCCc2cc(CCc3ccccc3)ccc21 (configuration not stated)	0.6		Activity (Mus musculus [3]): inactive
COc1ccc(COc2ccc3c(c2)CCCC3N(O)C(N)=O)cc1 (configuration not stated)	0.5	-81	Activity (Mus musculus [5]): -13%; ED50 (Mus musculus [6]; [19]): 4.8 mg/kg; ED50 (Mus musculus [9]; Mus musculus): 4.8 mg/kg
NC(=O)N(O)C1CCCc2cc(OCc3ccc(Cl)cc3)ccc21 (configuration not stated)	2.2	-70	Activity (Mus musculus [5]): 0%; ED50 (Mus musculus [6]; [19]): 4.5 mg/kg; ED50 (Mus musculus [9]; Mus musculus): 4.5 mg/kg
NC(=O)N(O)C1COc2cc(OCc3ccccc3)ccc21 (stereo in doubt; 1a) [listing 2 of 2 here]		-100	
NC(=O)N(O)C1CCCc2cc(OCc3ccccc3)ccc21 (single isomer, unassigned; (-))	1.3		
NC(=O)N(O)C1COc2ccc(Oc3ccccc3)cc21 (configuration not stated)	3.5	-64	ED50 (Mus musculus [6]; [19]): 1.9 mg/kg; Max inhibition (Mus musculus [10]): 67; inhibition (Mus musculus [11]): inactive
NC(=O)N(O)C1CCn2c1cc1cc(Oc3ccccc3)ccc12 (configuration not stated)	0.52	-58	
NC(=O)N(O)C1CCc2cc(Oc3ccccc3)ccc21 (configuration not stated)	0.85	-88	ED50 (Mus musculus [6]; [19]): 6.4 mg/kg; Max inhibition (Mus musculus [12]): 88; inhibition in vivo at 10 mg/kg (Mus musculus [13]): 57%
NC(=O)N(O)C1COc2cc(OCc3ccccc3)ccc21 (single isomer, unassigned; (+)) [listing 1 of 2 here]			Clp (Canis familiaris): 3.5 mL/min; clearance [14]: 6.1 mL/min; clearance [15]: 8.6 mL/min; ED50 (Mus musculus [6]): 0.9 mg/kg
COc1ccc2c(c1)CCCC2N(O)C(N)=O (configuration not stated)	48		Activity (Mus musculus [3]): inactive
NC(=O)N(O)C1CCCc2cc(OCc3ccc4ccccc4c3)ccc21 (configuration not stated)	0.5		Activity (Mus musculus [3]): inactive
NC(=O)N(O)C1CCn2c1cc1cc(OCc3ccccc3)ccc12 (configuration not stated)	0.65	-68	Activity (Mus musculus [5]): -8%; ED50 (Mus musculus [6]; [19]): 1.8 mg/kg; ED50 (Mus musculus [9]): 1.8 mg/kg
NC(=O)N(O)C1COc2cc(Oc3ccccc3)ccc21 (configuration not stated)	3.3	-56	
CCc1ccc2c(c1)cc1n2CCC1N(O)C(N)=O (configuration not stated)			Activity (Mus musculus [3]): inactive

SMILES	IC50 [1] [µM]	Activity [2] [%]	further results
NC(=O)N(O)C1CCc2cc(OCc3ccccc3)ccc21 (single isomer, unassigned; (+))	0.88		
NC(=O)N(O)C1CCCc2cc(-c3ccccc3)ccc21 (configuration not stated)	3	-52	
NC(=O)N(O)C1CCCc2cc(OCc3ccccc3)ccc21 (stereo in doubt; 3a)		-67	
NC(=O)N(O)C1CCc2cccc(Oc3ccccc3)c21 (configuration not stated)	5.6		
COc1ccc(COc2ccc3c(c2)OCC3N(O)C(N)=O)cc1 (configuration not stated)	2.7	-73	ED50 (Mus musculus [6]; [19]): 9.8 mg/kg
Cc1c2n(c3ccc(Oc4ccccc4)cc13)CCC2N(O)C(N)=O (configuration not stated)		-26	
NC(=O)N(O)C1CCCc2c1ccc1ccccc21 (configuration not stated)	5.6		
Cc1c2n(c3ccc(C(C)C)cc13)CCC2N(O)C(N)=O (configuration not stated)	1.7		Activity (Mus musculus [3]): inactive
NC(=O)N(O)C1CCCc2c(Oc3ccccc3)cccc21 (configuration not stated)	0.84	-57	
NC(=O)N(O)C1CCc2cc(OCc3ccccc3)ccc21 (stereo in doubt; 2a) [listing 1 of 2 here]		-85	
NC(=O)N(O)C1CCCc2cc(OCc3ccccc3)ccc21 (single isomer, unassigned; (+)) [listing 1 of 2 here]		28	
NC(=O)N(O)C1CCCc2cc(OCc3ccccc3)ccc21 (single isomer, unassigned; (+)) [listing 2 of 2 here]	0.76		
NC(=O)N(O)C1CCn2c1cc1ccccc12 (configuration not stated)	10	-74	
NC(=O)N(O)C1CCCc2ccc(OCc3ccccc3)cc21 (configuration not stated)	1		Activity (Mus musculus [3]): inactive
NC(=O)N(O)C1COc2cc(OCc3ccccc3)ccc21 (single isomer, unassigned; (-))			Rate of formation (nM (mg of protein)-1) (Mus musculus [16]): 5.9; Rate of formation (nM (mg of protein)-1) (Homo sapiens [17]): 60.3
NC(=O)N(O)C1CCc2cc(OCc3ccccc3)ccc21 (stereo in doubt; (-)2a) [listing 2 of 2 here]	0.62		
NC(=O)N(O)C1CCc2cc(OCc3ccccc3)ccc21 (stereo in doubt; 2a) [listing 2 of 2 here]	0.78		Activity (Mus musculus [5]): -31%; ED50 (Mus musculus [6]; [19]): 2.6 mg/kg; ED50 (Mus musculus [9]; Mus musculus): 4 mg/kg
NC(=O)N(O)C1CCn2c1cc1cc(Cl)ccc12 (configuration not stated)	1.3		
NC(=O)N(O)C1COc2cc(OCc3ccccc3)ccc21 (single isomer, unassigned; (+)) [listing 2 of 2 here]			Rate of formation (Mus musculus [18]): inactive; Rate of formation (nM (mg of protein)-1) (Homo sapiens [17]): 2.5
